# Results from PMC9359741 (Clinical Cancer Research, 2022).
# Several values for one entry are separate records, joined by “and”; a condition that tells them apart may be missing. Identical values can stand only once. Like-named read-outs stand apart in the source and are kept apart here.
# What was measured:
# [1] = test system: patients with selected advanced solid tumors; format: in vivo, human; conditions: Phase 1b
# Method in brief: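 Adults (≥18 y) with histologically or cytologically confirmed selected advanced solid tumours. Oral test compound started at 200 mg QD, with planned escalation to 400 mg QD, plus anti-PD-1 antibody 2 mg/kg IV every 3 weeks. DLT incidence defined the MTD (DLT criteria in supplement). AEs and lab abnormalities were graded by CTCAE v4.03 in all patients given ≥1 dose and summarized descriptively.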
# [2] = test system: platinum-resistant ovarian cancer (prOVCA); assay: Phase 2 efficacy; format: in vivo, human
# Method in brief: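 Oral test compound 300 mg QD plus anti-PD-1 antibody 200 mg IV Q3W. PD-1/PD-L1 IR cohort: progression on anti-PD-1/PD-L1 (RECIST or irRC). prOVCA cohort: progression ≤6 months after ≥4 platinum cycles. PDA cohort: ≥1 prior systemic line. Investigator assessed best response per RECIST v1.1 and irRC. ORR used confirmed responses with Clopper–Pearson 95% CI; all dosed patients. Screening tissue was profiled for MSI/MMR, TMB and gene expression.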
smiles,measurement,setting,value
Cc1cccc(Cn2nc(C3CC3)c3c(NC(=O)c4cnc5cc(OCCN6CCN(C)CC6)ccn45)cccc32)n1 [ARRY-382],ARRY-382-related AEs: All AEs,"[1]; ARRY-382 200 mg, N = 6",5 (83.3%) n (%) and 5 (83.3) n (%)
same,ARRY-382-related AEs: Amylase increased,"[1]; ARRY-382 200 mg, N = 6",1 (16.7) n (%)
same,ARRY-382-related AEs: Blood CPK increased,"[1]; ARRY-382 200 mg, N = 6",2 (33.3) n (%)
same,ARRY-382-related AEs: Blood alkaline phosphatase increased,"[1]; ARRY-382 200 mg, N = 6",1 (16.7) n (%)
same,ARRY-382-related AEs: Chills,"[1]; ARRY-382 200 mg, N = 6",1 (16.7) n (%)
same,ARRY-382-related AEs: Fatigue,"[1]; ARRY-382 200 mg, N = 6",2 (33.3) n (%)
same,ARRY-382-related AEs: Lipase increased,"[1]; ARRY-382 200 mg, N = 6",1 (16.7) n (%)
same,ARRY-382-related AEs: Nausea,"[1]; ARRY-382 200 mg, N = 6",0 (0.0) n (%)
same,ARRY-382-related AEs: Pruritus,"[1]; ARRY-382 200 mg, N = 6",2 (33.3) n (%)
same,ARRY-382-related AEs: Pyrexia,"[1]; ARRY-382 200 mg, N = 6",1 (16.7) n (%)
same,ARRY-382-related AEs: Rash maculo-papular,"[1]; ARRY-382 200 mg, N = 6",1 (16.7) n (%)
same,ARRY-382-related AEs: Thrombocytopenia,"[1]; ARRY-382 200 mg, N = 6",0 (0.0) n (%)
same,ARRY-382-related AEs: ALT increased,"[1]; ARRY-382 300 mg, N = 6",3 (50.0) n (%)
same,ARRY-382-related AEs: AST increased,"[1]; ARRY-382 300 mg, N = 6",5 (83.3) n (%)
same,ARRY-382-related AEs: All AEs,"[1]; ARRY-382 300 mg, N = 6",6 (100.0%) n (%) and 6 (100.0) n (%)
same,ARRY-382-related AEs: Amylase increased,"[1]; ARRY-382 300 mg, N = 6",3 (50.0) n (%)
same,ARRY-382-related AEs: Blood CPK increased,"[1]; ARRY-382 300 mg, N = 6",3 (50.0) n (%)
same,ARRY-382-related AEs: Blood alkaline phosphatase increased,"[1]; ARRY-382 300 mg, N = 6",2 (33.3) n (%)
same,ARRY-382-related AEs: Chills,"[1]; ARRY-382 300 mg, N = 6",0 (0.0) n (%)
same,ARRY-382-related AEs: Fatigue,"[1]; ARRY-382 300 mg, N = 6",2 (33.3) n (%)
same,ARRY-382-related AEs: Lipase increased,"[1]; ARRY-382 300 mg, N = 6",4 (66.7) n (%)
same,ARRY-382-related AEs: Nausea,"[1]; ARRY-382 300 mg, N = 6",1 (16.7) n (%)
same,ARRY-382-related AEs: Pruritus,"[1]; ARRY-382 300 mg, N = 6",2 (33.3) n (%)
same,ARRY-382-related AEs: Pyrexia,"[1]; ARRY-382 300 mg, N = 6",0 (0.0) n (%)
same,ARRY-382-related AEs: Rash maculo-papular,"[1]; ARRY-382 300 mg, N = 6",2 (33.3) n (%)
same,ARRY-382-related AEs: Thrombocytopenia,"[1]; ARRY-382 300 mg, N = 6",1 (16.7) n (%)
same,ARRY-382-related AEs: ALT increased,"[1]; ARRY-382 400 mg, N = 7",2 (28.6) n (%)
same,ARRY-382-related AEs: AST increased,"[1]; ARRY-382 400 mg, N = 7",2 (28.6) n (%)
same,ARRY-382-related AEs: All AEs,"[1]; ARRY-382 400 mg, N = 7",5 (71.4%) n (%) and 5 (71.4) n (%)
same,ARRY-382-related AEs: Amylase increased,"[1]; ARRY-382 400 mg, N = 7",1 (14.3) n (%)
same,ARRY-382-related AEs: Blood CPK increased,"[1]; ARRY-382 400 mg, N = 7",2 (28.6) n (%)
same,ARRY-382-related AEs: Blood alkaline phosphatase increased,"[1]; ARRY-382 400 mg, N = 7",2 (28.6) n (%)
same,ARRY-382-related AEs: Chills,"[1]; ARRY-382 400 mg, N = 7",1 (14.3) n (%)
same,ARRY-382-related AEs: Fatigue,"[1]; ARRY-382 400 mg, N = 7",0 (0.0) n (%)
same,ARRY-382-related AEs: Lipase increased,"[1]; ARRY-382 400 mg, N = 7",1 (14.3) n (%)
same,ARRY-382-related AEs: Nausea,"[1]; ARRY-382 400 mg, N = 7",2 (28.6) n (%)
same,ARRY-382-related AEs: Pruritus,"[1]; ARRY-382 400 mg, N = 7",0 (0.0) n (%)
same,ARRY-382-related AEs: Pyrexia,"[1]; ARRY-382 400 mg, N = 7",1 (14.3) n (%)
same,ARRY-382-related AEs: Rash maculo-papular,"[1]; ARRY-382 400 mg, N = 7",1 (14.3) n (%)
same,ARRY-382-related AEs: Thrombocytopenia,"[1]; ARRY-382 400 mg, N = 7",1 (14.3) n (%)
same,ARRY-382-related AEs: ALT increased,"[1]; Total, N = 19",7 (36.8) n (%)
same,ARRY-382-related AEs: AST increased,"[1]; Total, N = 19",8 (42.1) n (%)
same,ARRY-382-related AEs: All AEs,"[1]; Total, N = 19",16 (84.2%) n (%) and 16 (84.2) n (%)
same,ARRY-382-related AEs: Amylase increased,"[1]; Total, N = 19",5 (26.3) n (%)
same,ARRY-382-related AEs: Blood CPK increased,"[1]; Total, N = 19",7 (36.8) n (%)
same,ARRY-382-related AEs: Blood alkaline phosphatase increased,"[1]; Total, N = 19",5 (26.3) n (%)
same,ARRY-382-related AEs: Chills,"[1]; Total, N = 19",2 (10.5) n (%)
same,ARRY-382-related AEs: Fatigue,"[1]; Total, N = 19",4 (21.1) n (%)
same,ARRY-382-related AEs: Lipase increased,"[1]; Total, N = 19",6 (31.6) n (%)
same,ARRY-382-related AEs: Nausea,"[1]; Total, N = 19",3 (15.8) n (%)
same,ARRY-382-related AEs: Pruritus,"[1]; Total, N = 19",4 (21.1) n (%)
same,ARRY-382-related AEs: Pyrexia,"[1]; Total, N = 19",2 (10.5) n (%)
same,ARRY-382-related AEs: Rash maculo-papular,"[1]; Total, N = 19",4 (21.1) n (%)
same,ARRY-382-related AEs: Thrombocytopenia,"[1]; Total, N = 19",2 (10.5) n (%)
same,ARRY-382-related increased ALT,[1]; all patients,36.8%
same,ARRY-382-related increased AST,[1]; all patients,42.1%
same,ARRY-382-related increased CPK,[1]; all patients,36.8%
same,Patients reporting DLTs,[1]; overall,3/19
same,Periorbital edema,[1]; overall,5.3%
same,Median OS,[2],"NR (95% CI, 5.3–NR)"
same,Median PFS,[2],"2.1 (95% CI, 1.2–4.1) months"
same,Median irPFS per irRC,[2],"2.5 (95% CI, 1.2–NR) months"
same,Best overall response: CR,[2]; N = 11,0 (0.0) n (%)
same,Best overall response: NE,[2]; N = 11,2 (18.2) n (%)
same,Best overall response: PD,[2]; N = 11,5 (45.5%) n (%) and 5 (45.5) n (%)
same,Best overall response: PR,[2]; N = 11,0 (0.0) n (%)
same,Best overall response: SD,[2]; N = 11,4 (36.4%) n (%) and 4 (36.4) n (%)
same,Immune-related best overall response: CR,[2]; N = 11,0 (0.0) n (%)
same,Immune-related best overall response: NE,[2]; N = 11,5 (45.5) n (%)
same,Immune-related best overall response: PD,[2]; N = 11,0 (0.0) n (%)
same,Immune-related best overall response: PR,[2]; N = 11,0 (0.0) n (%)
same,Immune-related best overall response: SD,[2]; N = 11,6 (54.5) n (%)
same,"ORR, % (95% CI)","[2]; confirmed, N = 11",0.0 (0.0–28.5) %
same,"ir-ORR, % (95% CI)","[2]; confirmed, N = 11",0.0 (0.0–28.5) %
